Measurements gathered from unrelated publications.
Cell line: A549
Observed: cell growth or viability

SMILES	technique	concentration	inhibition
COc1cc2ncnc(NN=C3C(=O)Nc4ccc(C)cc43)c2cc1OC		30 µM	20.5%
O=C(CN1C(=O)/C(=C/c2ccc(Cl)cc2)SC1=S)Nc1ccccc1	MTT	10 µM	36.7%
COc1cc2ncnc(NN=C3C(=O)Nc4ccccc43)c2cc1OC		30 µM	32.9%
O=C(CN1C(=O)/C(=C/c2ccncc2)SC1=S)Nc1ccccc1	MTT	10 µM	25.9%
COc1cc2ncnc(NN=C3C(=O)Nc4ccc(F)cc43)c2cc1OC		10 µM	7.1%
O=C(N/N=C1\C(=O)N(c2ccccc2)c2ccccc21)c1cc2ccccc2[nH]1		30 µM	98.5%
Cn1c(=O)c(NN=C2C(=O)Nc3ccccc32)nc2ccccc21		30 µM	95.2%
O=C1Nc2ccccc2/C1=N/NC(=O)c1cc2ccccc2[nH]1		30 µM	90.9%
O=C(CN1C(=O)/C(=C/c2cccc(F)c2)SC1=S)Nc1ccccc1	MTT	10 µM	26.1%
COc1ccc2c(c1)/C(=N/NC(=O)c1cc3ccccc3[nH]1)C(=O)N2C		30 µM	97.4%
COc1cccc(NC(=O)CN2C(=O)/C(=C/c3ccc(F)cc3)SC2=S)c1	MTT	10 µM	22.3%
COc1cc(CNC(=O)CCCC/C=C/C(C)C)ccc1O	SRB	10 µM	0%
O=C(CN1C(=O)/C(=C/c2cccc([N+](=O)[O-])c2)SC1=S)Nc1ccccc1	MTT	10 µM	22.2%
Cc1ccc2c(c1)C(=NNc1nnc(Cc3ccccc3)c3ccccc13)C(=O)N2		30 µM	85%
O=C1Nc2ccc(Cl)cc2/C1=N/NC(=O)c1cc2ccccc2[nH]1		30 µM	60.6%
Cc1c(-c2cccc(C(F)(F)F)c2)sc2[nH]c(=O)n([C@H](C)c3cccc4ccccc34)c(=O)c12		10 µM	> 80%
CN1C(=O)/C(=N\NC(=O)c2cc3ccccc3[nH]2)c2cc(F)ccc21		30 µM	90.3%
O=C(CN1C(=O)/C(=C/c2ccc(O)cc2)SC1=S)Nc1ccccc1	MTT	10 µM	29.6%
CN1C(=O)/C(=N\NC(=O)c2cc3ccccc3[nH]2)c2ccccc21		30 µM	94.9%
COc1ccc2c(c1)C(=NNc1nc3ccccc3n(C)c1=O)C(=O)N2		30 µM	85.9%
